Measurements reported in ChEMBL document CHEMBL2331168, “Anticonvulsant evaluation of aminoalkanol derivatives of 2- and 4-methylxanthone” (Bioorg Med Chem, 2013).
Activity calls are given as the source filed them.

Legend:
[1] = test system: Rattus norvegicus; assay: Neurotoxicity in Sprague-Dawley rat assessed as minimal motor impairment at 30 mg/kg, po after 2 hrs by rotorod test; details: in vivo
[2] = test system: Rattus norvegicus; assay: Anticonvulsant activity in Sprague-Dawley rat assessed as protection against maximal electroshock-induced seizures at 30 mg/kg, po after 1 hr; format: functional, organism-based; parameters: dose 30 mg/kg
Summary of the method: (§1)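 Male Sprague-Dawley rats dosed orally at 30 mg/kg and tested at 0.25, 0.5, 1, 2 and 4 h. Seizures were induced by 60 Hz alternating current at 150 mA for 0.2 s through corneal electrodes, after a drop of 0.9% NaCl in each eye. Protection meant abolition of hindlimb tonic extension. Reported as protected/tested, usually 4 rats per time point.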

[3] = test system: Mus musculus; assay: Anticonvulsant activity in albino mouse assessed as protection against subcutaneous pentetrazole-induced seizures at 30 mg/kg, ip after 0.5 hrs; format: functional, organism-based; parameters: dose 30 mg/kg
Summary of the method: (§2)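 Male albino mice (Carworth Farms No. 1) received compound ip in 0.5% methylcellulose, then pentetrazole 85 mg/kg sc in 0.9% NaCl at 0.5 or 4 h. Mice were watched for at least 30 min. Protection meant no threshold seizure, defined as a single clonic spasm lasting at least 5 s. Scored as protected/tested.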

[4] = test system: Rattus norvegicus; assay: Anticonvulsant activity in Sprague-Dawley rat assessed as protection against maximal electroshock-induced seizures at 30 mg/kg, po after 0.5 hrs; format: functional, organism-based; parameters: dose 30 mg/kg
Summary of the method: as §1

[5] = test system: Mus musculus; assay: Anticonvulsant activity in albino mouse assessed as protection against maximal electroshock-induced seizures at 30 mg/kg, ip after 4 hrs; format: functional, organism-based; parameters: dose 30 mg/kg
Summary of the method: (§3)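 Male albino mice (Carworth Farms No. 1) were given the compound ip as a suspension in 0.5% methylcellulose at 3–300 mg/kg. MES testing was at 0.5 and 4 h, sometimes also at 0.25 and 1 h. Current was 60 Hz, 50 mA, 0.2 s via corneal electrodes, with saline eye drops. Protection meant no hindlimb tonic extension, scored as protected/tested.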

[6] = test system: Rattus norvegicus; assay: Neurotoxicity in Sprague-Dawley rat assessed as minimal motor impairment at 30 mg/kg, po after 0.5 hrs by rotorod test; details: in vivo
[7] = test system: Rattus norvegicus; assay: Neurotoxicity in Sprague-Dawley rat assessed as minimal motor impairment at 30 mg/kg, po after 0.25 hrs by rotorod test; details: in vivo
[8] = test system: Mus musculus; assay: Anticonvulsant activity in albino mouse assessed as protection against subcutaneous pentetrazole-induced seizures at 300 mg/kg, ip after 4 hrs; format: functional, organism-based; parameters: dose 300 mg/kg
Summary of the method: as §2

[9] = test system: Rattus norvegicus; assay: Anticonvulsant activity in Sprague-Dawley rat assessed as protection against maximal electroshock-induced seizures at 30 mg/kg, po after 4 hrs; format: functional, organism-based; parameters: dose 30 mg/kg
Summary of the method: as §1

[10] = test system: Mus musculus; assay: Anticonvulsant activity in albino mouse assessed as protection against subcutaneous pentetrazole-induced seizures at 100 mg/kg, ip after 0.5 hrs; format: functional, organism-based; parameters: dose 100 mg/kg
Summary of the method: as §2

[11] = test system: Mus musculus; assay: Anticonvulsant activity in albino mouse assessed as protection against maximal electroshock-induced seizures at 300 mg/kg, ip after 0.5 hrs; format: functional, organism-based; parameters: dose 300 mg/kg
Summary of the method: as §3

[12] = test system: Mus musculus; assay: Neurotoxicity in albino mouse assessed as minimal motor impairment at 300 mg/kg, ip after 4 hrs by rotorod test; format: toxicity, organism-based; parameters: dose 300 mg/kg, route intraperitoneal; details: in vivo
Summary of the method: (§4)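 Male albino mice (Carworth Farms No. 1) were dosed ip with suspensions in 0.5% methylcellulose and put on a 1 in. knurled rod rotating at 6 rpm at set times after dosing. Neurotoxicity meant failure to stay on the rod for at least 1 min in each of three trials. Scored as impaired/tested.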

[13] = test system: Mus musculus; assay: Anticonvulsant activity in albino mouse assessed as protection against maximal electroshock-induced seizures at 300 mg/kg, ip after 4 hrs; format: functional, organism-based; parameters: dose 300 mg/kg
Summary of the method: as §3

[14] = test system: Mus musculus; assay: Anticonvulsant activity in albino mouse assessed as protection against subcutaneous pentetrazole-induced seizures at 30 mg/kg, ip after 4 hrs; format: functional, organism-based; parameters: dose 30 mg/kg
Summary of the method: as §2

[15] = test system: Mus musculus; assay: Anticonvulsant activity in albino mouse assessed as protection against subcutaneous pentetrazole-induced seizures at 100 mg/kg, ip after 4 hrs; format: functional, organism-based; parameters: dose 100 mg/kg
Summary of the method: as §2

[16] = test system: Mus musculus; assay: Anticonvulsant activity in albino mouse assessed as protection against maximal electroshock-induced seizures at 30 mg/kg, ip after 0.5 hrs; format: functional, organism-based; parameters: dose 30 mg/kg
Summary of the method: as §3

[17] = test system: Mus musculus; assay: Neurotoxicity in albino mouse assessed as minimal motor impairment at 100 mg/kg, ip after 4 hrs by rotorod test; format: toxicity, organism-based; parameters: dose 100 mg/kg, route intraperitoneal; details: in vivo
Summary of the method: as §4

[18] = test system: Mus musculus; assay: Neurotoxicity in albino mouse assessed as minimal motor impairment at 30 mg/kg, ip after 4 hrs by rotorod test; format: toxicity, organism-based; parameters: dose 30 mg/kg, route intraperitoneal; details: in vivo
Summary of the method: as §4

[19] = test system: Rattus norvegicus; assay: Anticonvulsant activity in Sprague-Dawley rat assessed as protection against maximal electroshock-induced seizures at 30 mg/kg, po after 2 hrs; format: functional, organism-based; parameters: dose 30 mg/kg
Summary of the method: as §1

[20] = test system: Rattus norvegicus; assay: Neurotoxicity in Sprague-Dawley rat assessed as minimal motor impairment at 30 mg/kg, po after 1 hr by rotorod test; details: in vivo
[21] = test system: Rattus norvegicus; assay: Anticonvulsant activity in Sprague-Dawley rat assessed as protection against maximal electroshock-induced seizures at 30 mg/kg, po after 0.25 hrs; format: functional, organism-based; parameters: dose 30 mg/kg
Summary of the method: as §1

[22] = test system: Mus musculus; assay: Anticonvulsant activity in albino mouse assessed as protection against subcutaneous pentetrazole-induced seizures at 300 mg/kg, ip after 0.5 hrs; format: functional, organism-based; parameters: dose 300 mg/kg
Summary of the method: as §2

[23] = test system: Rattus norvegicus; assay: Neurotoxicity in Sprague-Dawley rat assessed as minimal motor impairment at 30 mg/kg, po after 4 hrs by rotorod test; details: in vivo
[24] = test system: Mus musculus; assay: Anticonvulsant activity in albino mouse assessed as protection against maximal electroshock-induced seizures at 100 mg/kg, ip after 4 hrs; format: functional, organism-based; parameters: dose 100 mg/kg
Summary of the method: as §3

[25] = test system: Mus musculus; assay: Anticonvulsant activity in albino mouse assessed as protection against maximal electroshock-induced seizures at 100 mg/kg, ip after 0.5 hrs; format: functional, organism-based; parameters: dose 100 mg/kg
Summary of the method: as §3

[26] = test system: Mus musculus; assay: Neurotoxicity in albino mouse assessed as minimal motor impairment at 300 mg/kg, ip after 0.5 hrs by rotorod test; format: toxicity, organism-based; parameters: dose 300 mg/kg, route intraperitoneal; details: in vivo
Summary of the method: as §4

[27] = test system: Mus musculus; assay: Neurotoxicity in albino mouse assessed as minimal motor impairment at 30 mg/kg, ip after 0.5 hrs by rotorod test; format: toxicity, organism-based; parameters: dose 30 mg/kg, route intraperitoneal; details: in vivo
Summary of the method: as §4

[28] = test system: Mus musculus; assay: Neurotoxicity in albino mouse assessed as minimal motor impairment at 100 mg/kg, ip after 0.5 hrs by rotorod test; format: toxicity, organism-based; parameters: dose 100 mg/kg, route intraperitoneal; details: in vivo
Summary of the method: as §4

[29] = test system: Mus musculus; assay: Anticonvulsant activity in albino mouse assessed as protection against maximal electroshock-induced seizures at 100 mg/kg, ip after 1 hr; format: functional, organism-based; parameters: dose 100 mg/kg
Summary of the method: as §3

[30] = test system: Mus musculus; assay: Neurotoxicity in albino mouse assessed as minimal motor impairment at 100 mg/kg, ip after 0.25 hrs by rotorod test; format: toxicity, organism-based; parameters: dose 100 mg/kg, route intraperitoneal; details: in vivo
Summary of the method: as §4

SMILES | Activity [1] | Activity [2] | Activity [3] | Activity [4] | Activity [5] | Activity [6] | Activity [7] | Activity [8] | Activity [9] | Activity [10] | Activity [11] | Activity [12] | Activity [13] | Activity [14] | Activity [15] | Activity [16] | Activity [17] | Activity [18] | Activity [19] | Activity [20] | also measured
CN(Cc1ccc2oc3ccc(Cl)cc3c(=O)c2c1)C(C)(C)CO | Non-toxic | inactive | inactive | inactive | inactive | Non-toxic | Non-toxic | inactive | inactive | inactive | Active | Non-toxic | Active | inactive | inactive | inactive | Non-toxic | Non-toxic | inactive | Non-toxic | Activity [21]: inactive; Activity [22]: inactive; Activity [23]: Non-toxic
CCC(CO)NCc1cccc2c(=O)c3ccc(OC)cc3oc12 (racemic) | Non-toxic | inactive | inactive | inactive | inactive | Non-toxic | Non-toxic | – | inactive | inactive | Active | Toxic | – | inactive | inactive | inactive | Non-toxic | Non-toxic | inactive | Non-toxic | Activity [24]: inactive; Activity [25]: Active; Activity [26]: Toxic; Activity [27]: Non-toxic; Activity [28]: Toxic; Activity [21]: inactive; Activity [23]: Non-toxic
CC(C)(CO)NCc1ccc2oc3ccc(Cl)cc3c(=O)c2c1 | – | – | inactive | – | inactive | – | – | inactive | – | inactive | Active | Non-toxic | Active | inactive | inactive | inactive | Non-toxic | – | – | – | Activity [24]: inactive; Activity [25]: inactive; Activity [27]: Non-toxic; Activity [29]: inactive; Activity [22]: inactive; Activity [30]: Non-toxic
